Assay results gathered from unrelated publications.
Protocols differ between the studies behind these lines. ≈ marks a conversion by molar mass, not a printed value.
Organism: Staphylococcus aureus

| SMILES | observed | method | strain | concentration | notes | endpoint | result |
| --- | --- | --- | --- | --- | --- | --- | --- |
| CSc1ccc(-c2nc3ccc(C)cc3[nH]2)cc1 | microbial growth | broth dilution | ATCC43300 MRSA |  | drug-resistant strain | MIC | 32 µg/mL (≈ 126 µM) |
| CN[C@H](CC(C)C)C(=O)N[C@H]1C(=O)N[C@@H](CC(N)=O)C(=O)N[C@H]2C(=O)N[C@H]3C(=O)N[C@H](C(=O)N[C@H](C(=O)O)c4cc(O)cc(O)c4-c4cc3ccc4O)[C@H](O)c3ccc(c(Cl)c3)Oc3cc2cc(c3O[C@@H]2O[C@H](CO)[C@@H](O)[C@H](O)[C@H]2O[C@H]2C[C@](C)(N)[C@H](O)[C@H](C)O2)Oc2ccc(cc2Cl)[C@H]1O | microbial killing | broth dilution | NRS107 |  |  | MBC | 1 µM |
| COC(=O)c1cc(-c2cccc(NC(=O)Nc3ccc(C(F)(F)F)cc3)c2)on1 | microbial growth | broth dilution | ATCC29213 |  |  | MIC | 8 to 16 µg/mL (≈ 19.7 to 39.5 µM) |
| CC1(C)S[C@@H]2[C@H](NC(=O)[C@H](N)c3ccccc3)C(=O)N2[C@H]1C(=O)O | microbial growth | well diffusion | ATCC25923 | 60000 µg/mL |  | inhibition zone | 35 mm |
| COC(=O)c1cc(-c2cccc(NC(=S)Nc3ccc(C)cc3)c2)on1 | microbial growth | broth dilution | ATCC29213 |  |  | MIC | > 64 µg/mL |
| C=CCn1c(-c2ccc(Cl)cc2)nc2ccccc21 | microbial growth | broth dilution | ATCC43300 MRSA |  | drug-resistant strain | MIC | 128 µg/mL (≈ 476 µM) |
| COC(=O)c1cc(-c2cccc(NC(=S)Nc3ccc(F)c(Cl)c3)c2)on1 | microbial growth | broth dilution | ATCC29213 |  |  | MIC | > 64 µg/mL |
| O=C(O)c1cn(C2CC2)c2cc(N3CCNCC3)c(F)cc2c1=O | microbial killing |  |  |  |  | MBC | 0.019 µg/mL |
| CC1(c2ccccc2O)Nn2c(nc(-c3ccc(Cl)cc3)c(C#N)c2=O)N1C(Cc1c[nH]c2ccccc12)C(=O)O (stereo not drawn) | microbial killing |  |  |  | drug-resistant strain | MBC | 100 µg/mL |
| O=[N+]([O-])c1ccc(-c2nc3ccccc3[nH]2)cc1 | microbial growth | broth dilution | ATCC43300 MRSA |  | drug-resistant strain | MIC | 256 µg/mL (≈ 1070 µM) |
| CC(=O)Oc1cccc2c1[nH]c1c(C3=C[C@@]4(OC(C)=O)CC/C=C\CCCCN5CC[C@@H]3[C@]3(C[C@@H]6/C=C\CCCCN6[C@H]34)C5)nccc12 | microbial killing |  | MRSA |  | drug-resistant strain | MFC | > 20 µg/mL |
| COC(=O)c1cc(-c2cccc(NC(=S)Nc3ccc(F)cc3)c2)on1 | microbial growth | broth dilution | ATCC29213 |  |  | MIC | > 64 µg/mL |
| Cc1ccc2nc(-c3ccco3)n(Cc3ccccc3)c2c1 | microbial growth | broth dilution | ATCC43300 MRSA |  | drug-resistant strain | MIC | 128 µg/mL (≈ 444 µM) |
| CC1(C)CC[C@]2(C(=O)O)CC[C@]3(C)C(=CC[C@@H]4[C@@]5(C)CC[C@H](O)C(C)(C)[C@@H]5CC[C@]43C)[C@@H]2C1 | microbial growth |  | USA300 |  |  | MIC | 256 µg/mL (≈ 561 µM) |
| COC(=O)c1cc(-c2cccc(NC(=O)Nc3ccccc3F)c2)on1 | microbial growth | broth dilution | ATCC29213 |  |  | MIC | > 64 µg/mL |
| CCOc1ccc(-c2nc3ccccc3n2Cc2ccccc2)cc1 | microbial growth | broth dilution | ATCC43300 MRSA |  | drug-resistant strain | MIC | 64 µg/mL (≈ 195 µM) |
| COC(=O)c1cc(-c2cccc(NC(=O)Nc3cccc(F)c3)c2)on1 | microbial growth | broth dilution | ATCC29213 |  |  | MIC | > 64 µg/mL |
| COc1ccc(-c2nc3ccccc3[nH]2)cc1OC | microbial growth | broth dilution | ATCC43300 MRSA |  | drug-resistant strain | MIC | 256 µg/mL (≈ 1010 µM) |
